# According to ChEMBL document CHEMBL4364345, “Synthesis and evaluation of 1,3,4-oxadiazole derivatives for development as broad-spectrum antibiotics” (Bioorg Med Chem, 2019):
# pIC50: −log10 of the molar value. Active and inactive are the calls of the source.
# What was measured:
# Acinetobacter baumannii = experiment: Antimicrobial activity against Acinetobacter baumannii clinical isolate at 50 ug/disk incubated for 20 +/- 4 hrs by agar disk diffusion method; format: functional; conditions: read-out: DIZ
# How it was run: (§1)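 Agar disk diffusion on Mueller-Hinton agar swab-seeded from a 0.5 McFarland inoculum (about 10^8 CFU/ml). Cellulose discs got 50 μg compound (10 μl of 5 g/L in DMSO); a 10 μL DMSO disc was the control. Incubated aerobically at 35 ± 2 °C for 20 ± 4 h, then growth-inhibition diameters measured.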
# Kocuria rhizophila = experiment: Antimicrobial activity against Kocuria rhizophila clinical isolate at 50 ug/disk incubated for 20 +/- 4 hrs by agar disk diffusion method; format: functional; conditions: read-out: DIZ; how it was run: as §1
# [1] = Cytotoxicity against human NHFB cells assessed as decrease in cell viability in MTT assay; format: cell-based
# How it was run: (§2)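 Cell viability was measured by MTT on a robotic screening platform. Residual viability was expressed as a percentage of the mean viable cells in DMSO-treated controls. Under 25-30% viability was considered cytotoxic, and IC50 values were derived.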
# Streptococcus pyogenes [2] = experiment: Antimicrobial activity against Streptococcus pyogenes clinical isolate at 50 ug/disk incubated for 20 +/- 4 hrs by agar disk diffusion method; format: functional; conditions: read-out: DIZ
# How it was run: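 Plates of MH + 5% horse blood were swabbed with a 0.5 McFarland inoculum and received discs with 50 μg compound (from 5 g/L in DMSO) plus a 10 μL DMSO control disc. Incubation at 35 ± 2 °C aerobically with 5% CO2 for 20 ± 4 h, then zone diameters measured.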
# Clostridium perfringens [3] = experiment: Antimicrobial activity against Clostridium perfringens clinical isolate at 50 ug/disk incubated for 20 +/- 4 hrs by agar disk diffusion method; format: functional; conditions: read-out: DIZ
# How it was run: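 Agar disk diffusion on MH agar with 5% horse blood (MHF), surface-seeded by swab from a 0.5 McFarland inoculum (about 10^8 CFU/ml). Cellulose discs received 10 μl of a 5 g/L DMSO solution (50 μg). A DMSO-only disc served as control. Anaerobic incubation at 35 ± 2 °C for 20 ± 4 h; growth-inhibition diameter measured in mm.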
# Enterococcus faecalis [4] = experiment: Synergistic antimicrobial activity against Enterococcus faecalis ATCC 29212 assessed as DIZ at 50 ug/disk incubated for 20 +/- 4 hrs in presence of erythromycin by agar disk diffusion method (reference value: 20 millimeter); format: functional; conditions: read-out: DIZ
# [5] = tested on: Mycobacteroides abscessus; experiment: Antimicrobial activity against Mycobacterium abscessus clinical isolate at 50 ug/disk incubated for 4 days by agar disk diffusion method; format: functional; conditions: 96 h, read-out: DIZ
# How it was run: (§3)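 On MH agar with 5% horse blood, a 0.5 McFarland inoculum was swabbed and discs with 50 μg compound (from 5 g/L in DMSO) were laid down, alongside a DMSO control disc. Incubation was humid and aerobic at 35 ± 2 °C for 4 days, then growth-inhibition diameters were measured.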
# Escherichia coli [6] = experiment: Antimicrobial activity against ssrA-TolC deficient Escherichia coli BW25113 by agar disk diffusion method; format: functional
# Escherichia coli [7] = experiment: Antimicrobial activity against Escherichia coli clinical isolate at 50 ug/disk incubated for 20 +/- 4 hrs by agar disk diffusion method; format: functional; conditions: read-out: DIZ; how it was run: as §1
# Staphylococcus aureus [8] = experiment: Antimicrobial activity against Staphylococcus aureus ATCC 29213 by broth microdilution method; format: functional
# How it was run: (§4)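 MICs were set by broth microdilution following EUCAST guidelines, from three independent experiments reported as values or ranges. MICs were measured only where disk-diffusion inhibition diameters were 9 mm or more.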
# [9] = tested on: Mycobacteroides abscessus; experiment: Antimicrobial activity against Mycobacterium abscessus clinical isolate by broth microdilution method; format: functional; how it was run: as §4
# Caco-2 = experiment: Cytotoxicity against human Caco2 cells assessed as decrease in cell viability in MTT assay; format: cell-based; how it was run: as §2
# Escherichia coli [10] = experiment: Antimicrobial activity against Escherichia coli BW25113 by broth microdilution method; format: functional
# How it was run: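 MIC by broth microdilution per EUCAST guidelines, in E. coli BW25113 and its previously described deletion derivative.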
# Enterococcus faecalis [11] = experiment: Antimicrobial activity against Enterococcus faecalis ATCC 29212 by broth microdilution method; format: functional; how it was run: as §4
# [12] = tested on: Mycolicibacterium fortuitum; experiment: Antimicrobial activity against Mycobacterium fortuitum clinical isolate at 50 ug/disk incubated for 4 days by agar disk diffusion method; format: functional; conditions: 96 h, read-out: DIZ; how it was run: as §3
# Streptococcus pyogenes [13] = experiment: Antimicrobial activity against Streptococcus pyogenes clinical isolate by broth microdilution method; format: functional; how it was run: as §4
# Enterococcus faecalis [14] = experiment: Synergistic antimicrobial activity against Enterococcus faecalis ATCC 29212 assessed as DIZ at 50 ug/disk incubated for 20 +/- 4 hrs in presence of gentamicin by agar disk diffusion method (reference value: 13 millimeter); format: functional; conditions: read-out: DIZ
# Bacillus subtilis = experiment: Antimicrobial activity against Bacillus subtilis clinical isolate at 50 ug/disk incubated for 20 +/- 4 hrs by agar disk diffusion method; format: functional; conditions: read-out: DIZ; how it was run: as §1
# Listeria monocytogenes = experiment: Synergistic antimicrobial activity against Listeria monocytogenes clinical isolate assessed as DIZ at 50 ug/disk incubated for 20 +/- 4 hrs in presence of ofloxacin by agar disk diffusion method (reference value: 19 millimeter); format: functional; conditions: read-out: DIZ
# Clostridium perfringens [15] = experiment: Antimicrobial activity against Clostridium perfringens clinical isolate by broth microdilution method; format: functional
# How it was run: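 MIC by broth microdilution following EUCAST guidelines; values or ranges from three independent experiments. MICs were determined only where the disk diffusion inhibition diameter was at least 9 mm.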
# Escherichia coli [16] = experiment: Bactericidal activity against TolC deficient Escherichia coli BW25113 by broth microdilution method; format: functional
# Escherichia coli [17] = experiment: Antimicrobial activity against clpP-TolC deficient Escherichia coli BW25113 by agar disk diffusion method; format: functional
# PC-3 = experiment: Cytotoxicity against human PC3 cells assessed as decrease in cell viability in MTT assay; format: cell-based; how it was run: as §2
# Staphylococcus aureus [18] = experiment: Antimicrobial activity against Staphylococcus aureus ATCC 29213 at 50 ug/disk incubated for 20 +/- 4 hrs by agar disk diffusion method; format: functional; conditions: read-out: DIZ; how it was run: as §1
# Pseudomonas aeruginosa = experiment: Antimicrobial activity against Pseudomonas aeruginosa clinical isolate at 50 ug/disk incubated for 20 +/- 4 hrs by agar disk diffusion method; format: functional; conditions: read-out: DIZ; how it was run: as §1
# Escherichia coli [19] = experiment: Antimicrobial activity against TolC deficient Escherichia coli BW25113 by agar disk diffusion method; format: functional
# Proteus vulgaris = experiment: Antimicrobial activity against Proteus vulgaris clinical isolate at 50 ug/disk incubated for 20 +/- 4 hrs by agar disk diffusion method; format: functional; conditions: read-out: DIZ; how it was run: as §1
# NCI-H727 = experiment: Cytotoxicity against human NCI-H727 cells assessed as decrease in cell viability in MTT assay; format: cell-based; how it was run: as §2
# MDA-MB-231 = experiment: Cytotoxicity against human MDA-MB-231 cells assessed as decrease in cell viability in MTT assay; format: cell-based; how it was run: as §2
SMILES,zone of inhibition at 50 µg/disc (Acinetobacter baumannii),zone of inhibition at 50 µg/disc (Kocuria rhizophila),pIC50 [1],zone of inhibition at 50 µg/disc (Streptococcus pyogenes [2]),zone of inhibition at 50 µg/disc (Clostridium perfringens [3]),zone of inhibition at 50 µg/disc [5],diameter of the inhibition zone (DIZ) (Escherichia coli [6]),zone of inhibition at 50 µg/disc (Escherichia coli [7]),MIC (Staphylococcus aureus [8]),MIC [9],pIC50 (Caco-2),MIC (Escherichia coli [10]),MIC (Enterococcus faecalis [11]),zone of inhibition at 50 µg/disc [12],MIC (Streptococcus pyogenes [13]),zone of inhibition at 50 µg/disc (Bacillus subtilis),MIC (Clostridium perfringens [15]),diameter of the inhibition zone (DIZ) (Escherichia coli [17]),pIC50 (PC-3),zone of inhibition at 50 µg/disc (Staphylococcus aureus [18]),also measured
O=C(Nc1nnc(-c2ccc(C(F)(F)F)cc2)o1)c1ccc(Cl)nc1,6 mm,28 mm,< 4.60,10 mm,13 mm,14 mm,27 mm,6 mm,2 to 4 µg/mL,16 to 32 µg/mL,< 4.60,> 128 µM,2 to 4 µg/mL,19 mm,32 µg/mL,24 mm,4 µg/mL,27 mm,< 4.60,22 mm,zone of inhibition at 50 µg/disc (Enterococcus faecalis [4]): 23 mm; zone of inhibition at 50 µg/disc (Enterococcus faecalis [14]): 23 mm; zone of inhibition at 50 µg/disc (Listeria monocytogenes): 30 mm; MBC (Escherichia coli [16]): > 32 µM; zone of inhibition at 50 µg/disc (Pseudomonas aeruginosa): 6 mm; diameter of the inhibition zone (DIZ) (Escherichia coli [19]): 23.6 mm; zone of inhibition at 50 µg/disc (Proteus vulgaris): 8 mm; pIC50 (NCI-H727): < 4.60; pIC50 (MDA-MB-231): < 4.60
O=C(Nc1nnc(-c2ccc(C(F)(F)F)cc2)o1)c1cccc(Cl)c1,6 mm,30 mm,< 4.60,9 mm,11 mm,9 mm,22.3 mm,6 mm,2 µg/mL,32 to 64 µg/mL,4.96,> 128 µM,0.125 to 1 µg/mL,23 mm,4 to 32 µg/mL,24 mm,2 to 4 µg/mL,22.3 mm,4.77,24 mm,zone of inhibition at 50 µg/disc (Enterococcus faecalis [4]): 24 mm; zone of inhibition at 50 µg/disc (Enterococcus faecalis [14]): 23 mm; zone of inhibition at 50 µg/disc (Listeria monocytogenes): 29 mm; MBC (Escherichia coli [16]): 16 µM; zone of inhibition at 50 µg/disc (Pseudomonas aeruginosa): 6 mm; diameter of the inhibition zone (DIZ) (Escherichia coli [19]): 21.3 mm; zone of inhibition at 50 µg/disc (Proteus vulgaris): 6 mm; pIC50 (NCI-H727): 5.00; pIC50 (MDA-MB-231): 4.64
O=C(Nc1nnc(-c2ccc(F)cc2)o1)c1ccc(Cl)cc1,6 mm,11 mm,< 4.60,6 mm,6 mm,6 mm,13 mm,6 mm,0.5 to 4 µg/mL,64 µg/mL,4.85,> 128 µM,16 µg/mL,9 mm,32 to 64 µg/mL,12 mm,4 µg/mL,14.3 mm,4.68,12 mm,MBC (Escherichia coli [16]): > 32 µM; zone of inhibition at 50 µg/disc (Pseudomonas aeruginosa): 6 mm; diameter of the inhibition zone (DIZ) (Escherichia coli [19]): 13 mm; zone of inhibition at 50 µg/disc (Proteus vulgaris): 6 mm; pIC50 (NCI-H727): 4.74; pIC50 (MDA-MB-231): 4.60
O=C(Nc1ncc(-c2ccc(F)cc2)o1)c1ccc(Cl)cc1,6 mm,18 mm,< 4.60,6 mm,6 mm,7 mm,13 mm,6 mm,0.5 to 4 µg/mL,inactive,5.52,> 128 µM,2 to 16 µg/mL,12 mm,32 to 64 µg/mL,15 mm,inactive,13.3 mm,5.70,16 mm,zone of inhibition at 50 µg/disc (Enterococcus faecalis [4]): 20 mm; zone of inhibition at 50 µg/disc (Enterococcus faecalis [14]): 16 mm; zone of inhibition at 50 µg/disc (Listeria monocytogenes): 15 mm; zone of inhibition at 50 µg/disc (Pseudomonas aeruginosa): 6 mm; diameter of the inhibition zone (DIZ) (Escherichia coli [19]): 11.33 mm; zone of inhibition at 50 µg/disc (Proteus vulgaris): 10 mm; pIC50 (MDA-MB-231): 5.30
